Results taken from ChEMBL document CHEMBL1123261, “Comparative antiaggregatory activity in human platelets of a benzopyranone aci-reductone, clofibric acid, and a 2,3-dihydrobenzofuran analogue” (J Med Chem, 1986).

Assays:
Type in all cases: functional, organism-based
[1] = organism: Homo sapiens; experiment: Compound was tested for the inhibitory activity against serotonin secretion by U-46,619 (0.3 uM) + Aspirin (ASA, 1 mM).
Outline: (§1)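 Human platelet-rich plasma (3 × 10^8/mL) prelabeled with [14C]serotonin. Inhibitor added 1 min before the inducer: ADP 1–5 μM, AA 0.2–1 mM, or U46619 0.3 μM with aspirin 1 mM. Dense-granule secretion measured as release of radioactivity. Mean IC50 ± SEM, three to nine donors.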

[2] = organism: Homo sapiens; experiment: Compound was tested for the inhibitory activity against serotonin secretion by adenosine -Diphosphate (ADP (1-5 uM)); outline: as §1
[3] = organism: Homo sapiens; experiment: Compound was tested for the inhibitory activity against serotonin secretion by arachidonic acid (AA (0.1-1 mM)).; conditions: in the assay text read “AA (0.2-1 mM)” for “AA (0.1-1 mM)”; outline: as §1
[4] = organism: Homo sapiens; experiment: Compound was tested for the inhibitory activity against human platelet aggregation by adenosine -Diphosphate (ADP (1-5 uM))
Outline: (§2)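 Human platelet-rich plasma, count adjusted to 3 × 10^8/mL. Turbidometric (Born) aggregometry. Inhibitor added 1 min before inducer, which was used at the minimum level giving maximal aggregation. IC50 taken from change in light-transmittance amplitude after 6 min for ADP (secondary aggregation only) and 4 min for AA and U46619. U46619 samples contained aspirin 1 mM. Mean ± SEM, three to nine donors.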

[5] = organism: Homo sapiens; experiment: Compound was tested for the inhibitory activity against human platelet aggregation by U46,619 (0.3 uM) + Aspirin (ASA, 1 mM).; outline: as §2
[6] = organism: Homo sapiens; experiment: Compound was tested for the inhibitory activity against human platelet aggregation by arachidonic acid (AA (0.1-1 mM)).; conditions: in the assay text read “AA (0.2-1 mM)” for “AA (0.1-1 mM)”; outline: as §2
[7] = organism: Homo sapiens; experiment: Compound was tested for the inhibitory activity against serotonin secretion by adenosine -Diphosphate (ADP (1-5 uM)).; outline: as §1

Structure (SMILES): O=c1c(O)c(O)oc2ccc(Cl)cc12
- IC50 [1]: 2.38 mM
- IC50 [2]: 466 µM
- IC50 [3]: 0.814 mM
- IC50 [4]: 363 µM
- IC50 [5]: 1.51 mM
- IC50 [6]: 739 µM

Structure (SMILES): O=C(O)C1Cc2cc(Cl)ccc2O1 (stereo not given)
- IC50 [1]: 1.44 mM
- IC50 [7]: 419 µM
- IC50 [3]: 1.01 mM
- IC50 [4]: 533 µM
- IC50 [5]: 1.48 mM
- IC50 [6]: 851 µM

Structure (SMILES): CC(C)(Oc1ccc(Cl)cc1)C(=O)O [CLOFIBRIC ACID]
- IC50 [3]: > 3.43 mM
- IC50 [5]: > 4 mM
- IC50 [6]: > 3070 µM
